Active and inactive are the calls of the source. No cut-off for these calls is given here.
Legend:
[1] = system: Trypanosoma brucei brucei; experiment: Antitrypanosomal activity against trypomastigotes of AT1 knockout Trypanosoma brucei brucei 427; assay type: functional, organism-based
[2] = system: Trypanosoma brucei brucei; experiment: Activity against Trypanosoma brucei brucei STIB795 in infected NMRI mouse at 20 mg/kg, ip; assay type: functional, organism-based; design: dose 20 mg/kg
Summary of the method: (§1)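 Mice infected ip with 1 × 10^5 (STIB 795) or 2 × 10^4 (STIB 900) bloodstream forms, in groups of four. Dosed ip once daily on days 3–6, with an untreated control group. Parasitemia checked every second day to day 14, then twice weekly to day 60. Deaths recorded for mean survival time. Cured means surviving and aparasitemic at 60 days.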

[3] = system: Trypanosoma brucei brucei; experiment: Antitrypanosomal activity against trypomastigotes of AT1 wild type Trypanosoma brucei brucei 427; assay type: functional, organism-based
[4] = system: Trypanosoma brucei rhodesiense; experiment: Activity against Trypanosoma brucei rhodesiense STIB900 in infected NMRI mouse at 20 mg/kg, ip; assay type: functional, organism-based; design: dose 20 mg/kg; summary of the method: as §1
Nucleic Acid = experiment: Binding affinity to Trypanosoma brucei rhodesiense DNA; assay type: nucleic-acid assay
Trypanosoma brucei [5] = experiment: Activity against Trypanosoma brucei GVR35 in infected NMRI mouse at 20 mg/kg, ip; assay type: functional, organism-based; design: dose 20 mg/kg
Trypanosoma brucei [6] = experiment: Activity against Trypanosoma brucei GVR35 in infected NMRI mouse at 40 mg/kg, ip; assay type: functional, organism-based; design: dose 40 mg/kg
[7] = system: Trypanosoma brucei brucei; experiment: Activity against Trypanosoma brucei brucei STIB795 in infected NMRI mouse at 10 mg/kg, ip; assay type: functional, organism-based; design: dose 10 mg/kg; summary of the method: as §1

Compound | Activity (Nucleic Acid) | Activity [2] | other results
CC(C)(C)OC(=O)N1CC[N+](C(=O)OC(C)(C)C)=C1Nc1ccc(Nc2ccc(NC3=[N+](C(=O)OC(C)(C)C)CCN3C(=O)OC(C)(C)C)cc2)cc1 |  | inactive | 
N=C(N)c1ccc(OCCCCCOc2ccc(C(=N)N)cc2)cc1 | Active |  | 
c1cc(NC2=NCCN2)ccc1Cc1ccc(NC2=NCCN2)cc1 | Active |  | 
c1cc(N2CCN(c3ccc(NC4=NCCN4)cc3)CC2)ccc1NC1=NCCN1 | Active | Toxic | 
N=C(N)c1ccc(/N=N/Nc2ccc(C(=N)N)cc2)cc1 |  |  | Activity (Trypanosoma brucei [6]): inactive
O=S(=O)(c1ccc(NC2=NCCN2)cc1)c1ccc(NC2=NCCN2)cc1 | inactive |  | 
N=C(N)Nc1ccc(CCCCCCCCc2ccc(NC(=N)N)cc2)cc1 |  |  | Activity [7]: inactive

Further lines, with some results ahead:

Activity (Nucleic Acid) | Compound | Activity [2] | other results
Active | c1cc(Nc2ccc(NC3=NCCN3)cc2)ccc1NC1=NCCN1 | Active | IC50 [1]: 162 nM; IC50 [3]: 63.7 nM; Activity [4]: Active; Activity (Trypanosoma brucei [5]): inactive
Active | N=C(N)Nc1ccc(Cc2ccc(NC(=N)N)cc2)cc1 |  | 
inactive | N=C(N)Nc1ccc(S(=O)(=O)c2ccc(NC(=N)N)cc2)cc1 |  | 
Active | N=C(N)Nc1ccc(Nc2ccc(NC(=N)N)cc2)cc1 | Active | IC50 [1]: 2.2 nM; IC50 [3]: 3 nM
Active | N=C(N)Nc1ccc(N2CCN(c3ccc(NC(=N)N)cc3)CC2)cc1 |  | 
Active | N=C(N)Nc1ccc(C(=O)c2ccc(NC(=N)N)cc2)cc1 |  | 
